Values after ≈ are worked out from the molar mass of the structure shown. Active and inactive are the calls of the source. The calls are words filed in the database; no cut-off is given here.
Assays:
[1] = system: Human alphaherpesvirus 1; assay: Antiviral activity against Herpes simplex virus 1 assessed as plaque reduction at 0.18 x 10^-5 M by cell-based assay relative to vidarabine; format: functional
Outline: (§1)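 HSV-1 plaque-reduction assay by the Hsiung–Melnick procedure. Challenge was 125-300 plaque-forming units. An ara-A control was run alongside each sample at the same molar concentration with an identical virus challenge. Data were confirmed by duplicate assay (±10%).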

[2] = system: Human alphaherpesvirus 1; assay: Antiviral activity against Herpes simplex virus 1 assessed as plaque reduction at 1.76 x 10^-5 M by cell-based assay relative to control; format: functional; outline: as §1
[3] = system: Human alphaherpesvirus 1; assay: Antiviral activity against Herpes simplex virus 1 assessed as plaque reduction at 0.18 x 10^-5 M by cell-based assay relative to control; format: functional; outline: as §1
[4] = system: Human alphaherpesvirus 1; assay: Antiviral activity against Herpes simplex virus 1 assessed as plaque reduction at 1.76 x 10^-5 M by cell-based assay relative to vidarabine; format: functional; outline: as §1
[5] = molecular target: T1, Adenosine deaminase (Bos taurus, UniProt P56658); assay: Activity of calf mucosal adenosine deaminase assessed as enzyme-mediated drug metabolism by liquid chromatographic analysis; format: ADME; conditions: cattle
T1 sequence (P56658 whole entry): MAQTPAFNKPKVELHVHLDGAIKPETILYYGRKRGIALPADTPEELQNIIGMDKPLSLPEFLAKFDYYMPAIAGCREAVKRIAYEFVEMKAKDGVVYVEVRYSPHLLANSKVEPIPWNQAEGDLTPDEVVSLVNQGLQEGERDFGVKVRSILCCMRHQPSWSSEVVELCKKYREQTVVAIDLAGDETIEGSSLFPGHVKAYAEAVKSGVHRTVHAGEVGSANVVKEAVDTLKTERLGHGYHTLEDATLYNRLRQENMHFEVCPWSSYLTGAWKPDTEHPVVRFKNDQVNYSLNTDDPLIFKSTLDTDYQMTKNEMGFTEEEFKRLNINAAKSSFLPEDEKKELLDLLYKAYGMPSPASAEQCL
Outline: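 Drug exposed to the deaminase, with enzyme level also raised 10- and 100-fold. Reaction mixtures analysed by reverse-phase C18 LC (aqueous acetonitrile eluent, 254-nm UV detection) for unchanged substrate.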

[6] = Aqueous solubility of the compound at pH 7; format: physicochemical
[7] = system: Human alphaherpesvirus 2; assay: Antiviral activity against Herpes simplex virus 2 Magill infected in guinea pig assessed as prevention of inflammation at 3% compound concentration treated intravaginally bid for 4 days measured on day 16 post-infection; format: functional, organism-based
Outline: (§2)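 Animals were infected intravaginally with 1 × 10^2.82 PFU in 0.1 mL. Drug ointments were given intravaginally starting 4 h postinfection, then twice daily for 4 days, filling the vagina. Clinical signs were scored as animals positive/infected. Cure meant no symptoms, or symptoms healed by day 16 postinfection; it was reported as cured/infected.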

[8] = system: Human alphaherpesvirus 1; assay: Antiviral activity against Herpes simplex virus 1 assessed as plaque reduction at 1.75 x 10^-5 M by cell-based assay relative to control; format: functional; outline: as §1
[9] = species: Cavia porcellus; assay: Toxicity in albino guinea pig assessed as occurrence of irritation at 3% compound concentration treated intravaginally bid for 4 days; format: organism-based; conditions: in vivo, other, 96 h
[10] = system: Human alphaherpesvirus 2; assay: Antiviral activity against Herpes simplex virus 2 Magill infected in guinea pig assessed as prevention of paralysis at 3% compound concentration treated intravaginally bid for 4 days measured on day 16 post-infection; format: functional, organism-based; outline: as §2
[11] = system: Human alphaherpesvirus 2; assay: Antiviral activity against Herpes simplex virus 2 Magill infected in guinea pig assessed as cured animal at 3% compound concentration treated intravaginally bid for 4 days measured on day 16 post-infection; format: functional, organism-based; outline: as §2
[12] = system: Human alphaherpesvirus 1; assay: Antiviral activity against Herpes simplex virus 1 assessed as plaque reduction at 1.75 x 10^-5 M by cell-based assay relative to vidarabine; format: functional; outline: as §1
[13] = system: Human alphaherpesvirus 2; assay: Antiviral activity against Herpes simplex virus 2 Magill infected in guinea pig assessed as prevention of death at 3% compound concentration treated intravaginally bid for 4 days measured on day 16 post-infection; format: functional, organism-based; outline: as §2
[14] = system: Human alphaherpesvirus 2; assay: Antiviral activity against Herpes simplex virus 2 Magill infected in guinea pig assessed as prevention of vesiculation of labia and vulva at 3% compound concentration treated intravaginally bid for 4 days measured on day 16 post-infection; format: functional, organism-based; outline: as §2
[15] = system: Human alphaherpesvirus 2; assay: Antiviral activity against Herpes simplex virus 2 Magill infected in guinea pig assessed as prevention of vulvo-vaginal swelling at 3% compound concentration treated intravaginally bid for 4 days measured on day 16 post-infection; format: functional, organism-based; outline: as §2
[16] = system: Human alphaherpesvirus 2; assay: Antiviral activity against Herpes simplex virus 2 Magill infected in guinea pig assessed as prevention of vaginal discharge at 3% compound concentration treated intravaginally bid for 4 days measured on day 16 post-infection; format: functional, organism-based; outline: as §2
[17] = system: Human alphaherpesvirus 1; assay: Antiviral activity against Herpes simplex virus 1 assessed as plaque reduction at 0.53 x 10^-5 M by cell-based assay relative to control; format: functional; conditions: Human alphaherpesvirus 1, read-out: INH; outline: as §1
[18] = system: Human alphaherpesvirus 1; assay: Antiviral activity against Herpes simplex virus 1 assessed as plaque reduction at 1.71 x 10^-5 M by cell-based assay relative to vidarabine; format: functional; outline: as §1
[19] = system: Human alphaherpesvirus 1; assay: Antiviral activity against Herpes simplex virus 1 assessed as plaque reduction at 0.53 x 10^-5 M by cell-based assay relative to vidarabine; format: functional; outline: as §1
[20] = system: Human alphaherpesvirus 1; assay: Antiviral activity against Herpes simplex virus 1 assessed as plaque reduction at 0.17 x 10^-5 M by cell-based assay relative to control; format: functional; outline: as §1
[21] = system: Human alphaherpesvirus 1; assay: Antiviral activity against Herpes simplex virus 1 assessed as plaque reduction at 0.17 x 10^-5 M by cell-based assay relative to vidarabine; format: functional; outline: as §1

Stability [5] | solubility ([6]; buffer) | solubility ([6]; aqueous, read-out: solubility) | Structure (SMILES) | inhibition at 1.8 µM [1] | inhibition at 1.8 µM [3] | inhibition at 17.5 µM [8] | inhibition at 17.5 µM [12] | also measured
Stable | soluble | – | CCC(=O)O[C@H]1[C@H](O)[C@@H](CO)O[C@H]1n1cnc2c(N)ncnc21 | 36% | 4% | – | – | inhibition at 17.6 µM [2]: 35%; inhibition at 17.6 µM [4]: 88%
Stable | – | 33000 µg/mL (≈ 93900 µM) | CC(=O)O[C@H]1[C@H](OC(C)=O)[C@@H](CO)O[C@H]1n1cnc2c(N)ncnc21 | 40% | 0% | 68% | 100% | Activity [7]: Active; Activity [9]: Non-toxic; Activity [10]: Active; Activity [11]: Active; Activity [13]: Active; Activity [14]: Active; Activity [15]: Active; Activity [16]: Active
Stable | – | 20 µg/mL (≈ 49.1 µM) | CC(C)C(=O)OC[C@H]1O[C@@H](n2cnc3c(N)ncnc32)[C@@H](O)[C@@H]1OC(=O)C(C)C | – | – | 0% | 90% | –
Unstable | soluble | – | CCC(=O)O[C@H]1[C@H](O)[C@H](n2cnc3c(N)ncnc32)O[C@@H]1CO | 36% | 5% | – | – | inhibition at 17.6 µM [2]: 80%; inhibition at 17.6 µM [4]: 87%
Stable | – | 420 µg/mL (≈ 1030 µM) | CC(C)C(=O)O[C@H]1[C@H](OC(=O)C(C)C)[C@@H](CO)O[C@H]1n1cnc2c(N)ncnc21 | – | – | – | – | inhibition at 5.3 µM [17]: 0%; inhibition at 17.1 µM [18]: 90%; inhibition at 5.3 µM [19]: 73%
Unstable | soluble | – | CC(=O)O[C@H]1[C@H](O)[C@H](n2cnc3c(N)ncnc32)O[C@@H]1CO | – | – | – | – | inhibition at 17.1 µM [18]: 87%; inhibition at 1.7 µM [20]: 9%; inhibition at 1.7 µM [21]: 36%
Unstable | soluble | – | CC(C)C(=O)O[C@H]1[C@H](O)[C@H](n2cnc3c(N)ncnc32)O[C@@H]1CO | 60% | 26% | 99% | 90% | –
